Experimental data as given in ChEMBL document CHEMBL1806457, “Synthesis and antimicrobial evaluation of new benzofuran derivatives” (2011).
Values after ≈ are worked out from the molar mass of the structure shown.

Experiments:
Assay type in all cases: functional
[1] = system: Bacillus subtilis; assay: Antibacterial activity against 1 x 10^4 cfu/mL Bacillus subtilis ATCC 33712 after 24 hrs by NCCLS M7-A6 microtiter broth dilution method; settings: ATCC 33712, 24 h
[2] = system: Escherichia coli; assay: Antibacterial activity against 1 x 10^4 cfu/mL Escherichia coli ATCC 11303 after 24 hrs by NCCLS M7-A6 microtiter broth dilution method; settings: ATCC 11303, 24 h
[3] = system: Staphylococcus aureus; assay: Antibacterial activity against 1 x 10^4 cfu/mL methicillin-resistant Staphylococcus aureus ATCC 700699 after 24 hrs by NCCLS M7-A6 microtiter broth dilution method; settings: ATCC 700699, 24 h
Method in brief: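 Bacteria pre-cultured in LB broth 24 h at 37 °C. Colonies suspended in sterile saline and adjusted to 0.5 McFarland (625 nm, 1–2 × 10⁸ cfu/mL), then diluted 1:10,000 in LB. Compounds from a 4 mg/mL DMSO stock were two-fold serially diluted across a 96-well plate, 200 down to 0.39 µg/mL. MIC80 was the lowest concentration preventing visible growth (>80% inhibition).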

[4] = system: Staphylococcus aureus; assay: Antibacterial activity against 1 x 10^4 cfu/mL Staphylococcus aureus ATCC 29213 after 24 hrs by NCCLS M7-A6 microtiter broth dilution method; settings: ATCC 29213, 24 h
[5] = system: Candida albicans; assay: microbe, parasite or virus in culture; settings: ATCC 6258, 48 h

SMILES	MIC80 [1] [µg/mL]	MIC80 [2] [µg/mL]	MIC80 [3] [µg/mL]	MIC80 [4] [µg/mL]	MIC80 [5] [µg/mL]
CC(C)(O/N=C(\C(=O)N[C@@H]1C(=O)N2C(C(=O)[O-])=C(C[n+]3ccccc3)CS[C@H]12)c1csc(N)n1)C(=O)O [CEFTAZIDIME]	6.25 (≈ 11.4 µM)	> 200	12.5 (≈ 22.9 µM)	0.78 (≈ 1.43 µM)	–
COc1ccc(-c2oc3ccc(C)cc3c2C(=O)c2ccc(Cl)cc2)cc1	> 200	> 200	> 200	> 200	> 200
COc1ccc(-c2oc3ccc(C)cc3c2C(=O)c2ccc(O)c(I)c2)cc1	1.56 (≈ 3.22 µM)	3.12 (≈ 6.44 µM)	0.78 (≈ 1.61 µM)	0.78 (≈ 1.61 µM)	> 200
COc1ccc(-c2oc3ccc(C)cc3c2C(=O)c2cc(Cl)cc(Cl)c2)cc1	> 200	> 200	> 200	> 200	> 200
COc1ccc(-c2oc3ccc(C)cc3c2C(=O)c2cc(OC)cc(OC)c2)cc1	> 200	> 200	> 200	> 200	> 200
Oc1ccc(/C=C/c2cc(O)cc(O)c2)cc1 [RESVERATROL]	25 (≈ 110 µM)	25 (≈ 110 µM)	25 (≈ 110 µM)	25 (≈ 110 µM)	> 200
COc1ccc(-c2oc3ccc(C)cc3c2C(=O)c2cc(OC)c(OC)c(OC)c2)cc1	> 200	> 200	> 200	> 200	> 200
COc1ccc(-c2oc3ccc(C)cc3c2C(=O)c2cc(F)c(F)cc2Br)cc1	> 200	> 200	> 200	> 200	> 200
COc1ccc(-c2oc3ccc(C)cc3c2C(=O)c2cccc(OC)c2O)cc1	> 200	> 200	> 200	> 200	> 200
COc1ccc(-c2oc3ccc(C)cc3c2C(=O)c2ccc(O)cc2)cc1	0.78 (≈ 2.18 µM)	0.78 (≈ 2.18 µM)	0.78 (≈ 2.18 µM)	< 0.39	> 200
COc1ccc(-c2oc3ccc(C)cc3c2C(=O)c2cc(O)cc(OC)c2)cc1	0.78 (≈ 2.01 µM)	0.78 (≈ 2.01 µM)	0.78 (≈ 2.01 µM)	< 0.39	> 200
COc1ccc(-c2oc3ccc(C)cc3c2C(=O)c2ccc(O)c(C)c2)cc1	1.56 (≈ 4.19 µM)	0.78 (≈ 2.09 µM)	0.78 (≈ 2.09 µM)	0.78 (≈ 2.09 µM)	> 200
Clc1ccc(COC(Cn2ccnc2)c2ccc(Cl)cc2Cl)c(Cl)c1.O=[N+]([O-])O (centres undefined) [MICONAZOLE NITRATE]	–	–	–	–	< 0.39
COc1ccc(-c2oc3ccc(C)cc3c2C(=O)c2ccccc2Br)cc1	0.78 (≈ 1.85 µM)	> 200	> 200	> 200	> 200
COc1ccc(C(=O)c2c(-c3ccc(OC)cc3)oc3ccc(C)cc23)cc1	> 200	> 200	> 200	> 200	> 200
CC(=O)N1CCN(c2ccc(OCC3COC(Cn4ccnc4)(c4ccc(Cl)cc4Cl)O3)cc2)CC1 (centres undefined) [KETOCONAZOLE]	–	–	–	–	< 0.39
COc1ccc(-c2oc3ccc(C)cc3c2C(=O)c2cccc(OC)c2OC)cc1	> 200	> 200	> 200	> 200	> 200
CO/N=C(\C(=O)N[C@@H]1C(=O)N2C(C(=O)O)=C(COC(C)=O)CS[C@H]12)c1csc(N)n1 [CEFOTAXIME]	0.78 (≈ 1.71 µM)	> 200	3.12 (≈ 6.85 µM)	3.12 (≈ 6.85 µM)	–
CC1(C)S[C@@H]2[C@H](NC(=O)Cc3ccccc3)C(=O)N2[C@H]1C(=O)[O-].[Na+] [PENICILLIN G SODIUM]	< 0.39	0.78	3.12	3.12	–
